Measured values taken from ChEMBL document CHEMBL4368909, “Identification of Dihydrofuro[3,4- d]pyrimidine Derivatives as Novel HIV-1 Non-Nucleoside Reverse Transcriptase Inhibitors with Promising Antiviral Activities and Desirable Physicochemical Properties” (J Med Chem, 2019).
≈ marks a conversion by molar mass, not a printed value.

Tests used:
[1] = test system: Human immunodeficiency virus 2; experiment: Antiviral activity against HIV2 ROD infected in human MT4 cells assessed as reduction in virus-induced cytopathic effect after 5 days by MTT assay; conditions: Human immunodeficiency virus 2, ISOLATE ROD, MT4, 120 h
[2] = Selectivity ratio of CC50 for human MT4 cells to EC50 for HIV1 3B infected in human MT4 cells; assay type: toxicity, cell-based; conditions: read-out: Ratio CC50/EC50
[3] = (§1) Cytotoxicity against human MT4 cells after 5 days by MTT assay; assay type: cell-based; conditions: MT4 cells
[4] = Selectivity ratio of CC50 for human MT4 cells to EC50 for HIV1 RES056 infected in human MT4 cells; assay type: toxicity, cell-based; conditions: read-out: Ratio CC50/EC50
[5] = test system: Human immunodeficiency virus 1; experiment: Antiviral activity against HIV1 RES056 infected in human MT4 cells assessed as reduction in virus-induced cytopathic effect after 5 days by MTT assay; assay type: functional, organism-based; conditions: Human immunodeficiency virus 1, RES056, MT4, 120 h
[6] = test system: Human immunodeficiency virus 1; experiment: Antiviral activity against wild type HIV1 3B infected in human MT4 cells assessed as reduction in virus-induced cytopathic effect after 5 days by MTT assay; assay type: functional, organism-based; conditions: Human immunodeficiency virus 1, 3B, MT4, 120 h
[7] = test system: Human immunodeficiency virus 1; experiment: Resistance factor, ratio of EC50 for HIV1 harboring reverse transcriptase Y188L mutant to EC50 for wild type HIV1; assay type: functional
Summary of the method: (§2)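 The resistance factor is the EC50 against the mutant strain divided by the EC50 against wild-type HIV-1. Both were measured in MT-4 cells by MTT read-out of protection from virus-induced cytopathicity.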

[8] = Selectivity ratio of CC50 for human MT4 cells to EC50 for HIV1 harboring reverse transcriptase Y181C mutant infected in human MT4 cells; assay type: toxicity, cell-based; conditions: read-out: Ratio CC50/EC50
[9] = test system: Human immunodeficiency virus 1; experiment: Antiviral activity against HIV1 harboring reverse transcriptase F227L/V106A double mutant infected in human MT4 cells assessed as reduction in virus-induced cytopathic effect after 5 days by MTT assay; assay type: functional, organism-based; conditions: Human immunodeficiency virus 1, MT4, 120 h
[10] = test system: Human immunodeficiency virus 1; experiment: Antiviral activity against HIV1 harboring reverse transcriptase Y188L mutant infected in human MT4 cells assessed as reduction in virus-induced cytopathic effect after 5 days by MTT assay; assay type: functional, organism-based; conditions: Human immunodeficiency virus 1, MT4, 120 h
[11] = Aqueous solubility of the compound at pH at 2 by HPLC analysis; assay type: physicochemical; conditions: buffer, pH 2
Summary of the method: (§3)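 Aqueous solubility read by HPLC in buffer at pH 2.0, 7.0 or 7.4.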

[12] = Selectivity ratio of CC50 for human MT4 cells to EC50 for HIV1 harboring reverse transcriptase E138K mutant infected in human MT4 cells; assay type: toxicity, cell-based; conditions: read-out: Ratio CC50/EC50
[13] = test system: Human immunodeficiency virus 1; experiment: Antiviral activity against HIV1 harboring reverse transcriptase K103N mutant infected in human MT4 cells assessed as reduction in virus-induced cytopathic effect after 5 days by MTT assay; assay type: functional, organism-based; conditions: Human immunodeficiency virus 1, MT4, 120 h
[14] = Aqueous solubility of the compound at pH at 7.4 by HPLC analysis; assay type: physicochemical; conditions: buffer, pH 7.4
Summary of the method: as §3

MT4 = experiment: as §1; assay type: cell-based; conditions: mt4, 120 h
[15] = test system: Human immunodeficiency virus 1; experiment: Antiviral activity against HIV1 harboring reverse transcriptase L100I mutant infected in human MT4 cells assessed as reduction in virus-induced cytopathic effect after 5 days by MTT assay; assay type: functional, organism-based; conditions: Human immunodeficiency virus 1, MT4, 120 h
[16] = Selectivity ratio of CC50 for human MT4 cells to EC50 for HIV1 harboring reverse transcriptase L100I mutant infected in human MT4 cells; assay type: toxicity, cell-based; conditions: read-out: Ratio CC50/EC50
[17] = test system: Human immunodeficiency virus 1; experiment: Resistance factor, ratio of EC50 for HIV1 harboring reverse transcriptase L100I mutant to EC50 for wild type HIV1; assay type: functional
Summary of the method: as §2

[18] = Selectivity ratio of CC50 for human MT4 cells to EC50 for HIV1 harboring reverse transcriptase Y188L mutant infected in human MT4 cells; assay type: toxicity, cell-based; conditions: read-out: Ratio CC50/EC50
[19] = Aqueous solubility of the compound in FASSIF by HPLC analysis; assay type: physicochemical; conditions: simulated gi fluid
Summary of the method: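 Solubility read by HPLC in fasted state simulated intestinal fluid (FaSSIF).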

[20] = test system: Human immunodeficiency virus 1; experiment: Resistance factor, ratio of EC50 for HIV1 harboring reverse transcriptase F227L/V106A double mutant to EC50 for wild type HIV1; assay type: functional
Summary of the method: as §2

[21] = test system: Human immunodeficiency virus 1; experiment: Resistance factor, ratio of EC50 for HIV1 harboring reverse transcriptase K103N mutant to EC50 for wild type HIV1; assay type: functional
Summary of the method: as §2

[22] = Aqueous solubility of the compound at pH at 7 by HPLC analysis; assay type: physicochemical; conditions: buffer, pH 7
Summary of the method: as §3

[23] = test system: Human immunodeficiency virus 1; experiment: Resistance factor, ratio of EC50 for HIV1 harboring reverse transcriptase Y181C mutant to EC50 for wild type HIV1; assay type: functional
Summary of the method: as §2

[24] = Selectivity ratio of CC50 for human MT4 cells to EC50 for HIV1 harboring reverse transcriptase K103N mutant infected in human MT4 cells; assay type: toxicity, cell-based; conditions: read-out: Ratio CC50/EC50
[25] = Selectivity ratio of CC50 for human MT4 cells to EC50 for HIV1 harboring reverse transcriptase F227L/V106A double mutant infected in human MT4 cells; assay type: toxicity, cell-based; conditions: read-out: Ratio CC50/EC50
[26] = test system: Human immunodeficiency virus 1; experiment: Antiviral activity against HIV1 harboring reverse transcriptase E138K mutant infected in human MT4 cells assessed as reduction in virus-induced cytopathic effect after 5 days by MTT assay; assay type: functional, organism-based; conditions: Human immunodeficiency virus 1, MT4, 120 h
[27] = test system: Human immunodeficiency virus 1; experiment: Resistance factor, ratio of EC50 for HIV1 harboring reverse transcriptase E138K mutant to EC50 for wild type HIV1; assay type: functional
Summary of the method: as §2

[28] = molecular target: Human immunodeficiency virus type 1 reverse transcriptase (Human immunodeficiency virus 1, UniProt Q72547); experiment: Inhibition of recombinant HIV1 reverse transcriptase using (DIG)-dUTP and biotin-labeled dNTPs as substrate after 1 hr by ELISA
[29] = test system: Human immunodeficiency virus 1; experiment: Antiviral activity against HIV1 harboring reverse transcriptase Y181C mutant infected in human MT4 cells assessed as reduction in virus-induced cytopathic effect after 5 days by MTT assay; assay type: functional, organism-based; conditions: Human immunodeficiency virus 1, MT4, 120 h
[30] = Protein binding in rat plasma assessed as recovery rate at 1 uM after 5 hrs by LC/MS analysis; assay type: ADME, cell-free
Summary of the method: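 Equilibrium dialysis against plasma proteins: human plasma for line 1, Wistar rat plasma for line 2. Reference drug tested at 1 μM. Recovery rate reported alongside percent protein-binding rate.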

[31] = Sub-acute toxicity in Kunming mouse assessed as alveolar hemorrhage at 50 mg/kg/day, po administered for 2 weeks by hematoxylin and eosin staining-based assay; assay type: organism-based; conditions: in vivo, 336 h
Summary of the method: (§4)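 Mice were dosed orally at 50 mg/kg/day for 2 weeks and observed for behavioural abnormalities during treatment. Organs were then examined by hematoxylin–eosin staining.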

[32] = Sub-acute toxicity in Kunming mouse assessed as proximal convoluted tubule edema in kidney at 50 mg/kg/day, po administered for 2 weeks by hematoxylin and eosin staining-based assay; assay type: organism-based; conditions: in vivo, 336 h
Summary of the method: as §4

[33] = Sub-acute toxicity in Kunming mouse assessed as alveolar interstitial thickening at 50 mg/kg/day, po administered for 2 weeks by hematoxylin and eosin staining-based assay; assay type: organism-based; conditions: in vivo, 336 h
Summary of the method: as §4

Row | SMILES | EC50 [1] | selectivity ratio [2] | selectivity ratio [4] | EC50 [5] | EC50 [6] | Ratio EC50 [7] | selectivity ratio [8] | EC50 [9] | EC50 [10] | solubility [11] | selectivity ratio [12] | EC50 [13] | solubility [14] | CC50 (MT4) | EC50 [15] | selectivity ratio [16] | Ratio EC50 [17] | solubility [19] | EC50 [26] | EC50 [29] | other results
1 | Cc1cc(C#N)cc(C)c1Oc1nc(NC2CCN(Cc3cccc(C(N)=O)c3)CC2)nc2c1SCCC2 | > 5800 nM | 1140 | 5.5 | 1050 nM | 5.1 nM | – | – | – | – | – | – | – | – | – | – | – | – | – | – | – | CC50 at 120 h [3]: 5800 nM
2 | Cc1cc(C#N)cc(C)c1Oc1nc(NC2CCN(Cc3ccc(S(N)(=O)=O)cc3)CC2)nc2c1COC2 | ≥ 8370 nM | 9520 | 725 | 38 nM | 2.8 nM | 5.3 | 5090 | 12.7 nM | 15.2 nM | 174 µg/mL (≈ 325 µM) | 3470 | 2.9 nM | 5.68 µg/mL (≈ 10.6 µM) | 27500 nM | 3 nM | 8940 | 1.1 | 8.42 µg/mL (≈ 15.7 µM) | 7.9 nM | 5.4 nM | selectivity ratio [18]: 1810; Ratio EC50 [20]: 4.2; Ratio EC50 [21]: 1; solubility [22]: 10.3 µg/mL (≈ 19.3 µM); Ratio EC50 [23]: 1.9; selectivity ratio [24]: 9220; selectivity ratio [25]: 2270; Ratio EC50 [27]: 2.7; IC50 [28]: 109 nM
3 | CC(=O)CC(c1ccccc1)c1c(O)c2ccccc2oc1=O (configuration not stated) [WARFARIN] | – | – | – | – | – | – | – | – | – | – | – | – | – | – | – | – | – | – | – | – | Drug recovery [30]: 107%
4 | Cc1cc(C#N)cc(C)c1Oc1nc(Nc2ccc(C#N)cc2)nc(N)c1Br [ETRAVIRINE] | – | – | – | 45.4 nM | 5.1 nM | – | – | 19.7 nM | – | – | – | – | – | – | 6 nM | – | – | 13.2 µg/mL (≈ 30.3 µM) | 9.7 nM | 14.5 nM | Activity [31]: Toxic; solubility ([14]; read-out: solubility): < 1 µg/mL; Activity [32]: Toxic; solubility ([22]; read-out: solubility): < 1 µg/mL; Activity [33]: Toxic
5 | Cc1cc(C#N)cc(C)c1Oc1nc(NC2CCN(Cc3ccc(S(C)(=O)=O)cc3)CC2)nc2c1COC2 | > 27000 nM | 15900 | 752 | 41.6 nM | 1.9 nM | 4 | 6320 | 7.2 nM | 7.9 nM | 164 µg/mL (≈ 307 µM) | 3990 | 2 nM | < 1 µg/mL | 31300 nM | 3.4 nM | 9050 | 1.8 | 23.6 µg/mL (≈ 44.2 µM) | 7.8 nM | 4.9 nM | selectivity ratio [18]: 3940; Ratio EC50 [20]: 3.7; Ratio EC50 [21]: 1; solubility [22]: 1.37 µg/mL (≈ 2.57 µM); Ratio EC50 [23]: 2.5; selectivity ratio [24]: 15200; selectivity ratio [25]: 4350; Ratio EC50 [27]: 4; IC50 [28]: 77 nM
